In ChEMBL document CHEMBL4190216, “Asymmetric 1,5-diarylpenta-1,4-dien-3-ones: Antiproliferative activity in prostate epithelial cell models and pharmacokinetic studies” (Eur J Med Chem, 2017):

Assays:
[1] = Drug level in human liver microsomes treated with (1E,4E)-1-(1-(sec-Butyl)1H-imidazol-2-yl)-5-(2-methyl-4-(trifluoromethyl)thiazol-5-yl)penta-1,4-dien-3-one at 10 mM after 60 mins by UHPLC analysis; assay type: ADME, microsome
How it was run: (§1)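 Pooled human liver microsomes in potassium phosphate buffer (pH 7.4) with NADPH solutions A and B were preincubated for 5 min at 37 °C. Compound was then added from a 10 mM stock (3 μL into 300 μL total) and incubated 60 min at 37 °C. Reactions were quenched with an equal volume of methanol and centrifuged (10,000 × g, 4 min, 4 °C). Supernatant went to UHPLC–high-resolution MS for metabolite identification.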

[2] = Retention time of the compound; assay type: physicochemical
[3] = Drug level in human liver microsomes treated with (1E,4E)-1-(1-Ethyl1H-benzo[d]imidazol-2-yl)-5-(2-methyl-4-(trifluoromethyl)thiazol-5-yl)penta-1,4-dien-3-one at 10 mM after 60 mins by UHPLC analysis; assay type: ADME, microsome; conditions: 1 h; how it was run: as §1
[4] = system: PC-3; experiment: Antiproliferative activity against human PC3 cells assessed as decrease in cell viability after 3 days by WST assay; assay type: functional, cell-based; conditions: PC-3, 72 h
How it was run: (§2)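 Cells were seeded at 3,200 per well. PC-3 and LNCaP were grown in RPMI-1640 and DU-145 in EMEM, each with 10% FBS and 1% penicillin/streptomycin, at 37 °C and 5% CO2. Cells were exposed for 3 days to at least five concentrations, with DMSO as vehicle control. WST-1 reagent was then added for 3 h at 37 °C and absorbance read at 430 nm. IC50 came from linear inhibition, averaged over triplicates.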

[5] = system: DU-145; experiment: Antiproliferative activity against human DU145 cells assessed as decrease in cell viability after 3 days by WST assay; assay type: functional, cell-based; conditions: DU-145, 72 h; how it was run: as §2
[6] = system: LNCaP; experiment: Antiproliferative activity against human LNCAP cells assessed as decrease in cell viability after 3 days by WST assay; assay type: functional, cell-based; conditions: 72 h; how it was run: as §2
[7] = system: PC-3; experiment: Potency index, ratio of curcumin IC50 to test compound IC50 for human PC3 cells; assay type: functional
[8] = system: DU-145; experiment: Potency index, ratio of curcumin IC50 to test compound IC50 for human DU145 cells; assay type: functional
[9] = system: LNCaP; experiment: Potency index, ratio of curcumin IC50 to test compound IC50 for human LNCAP cells; assay type: functional
[10] = system: PWR-1E; experiment: Antiproliferative activity against human PWR-1E cells expressing androgen receptor and PSA assessed as decrease in cell viability after 3 days by WST assay; assay type: functional, cell-based; conditions: 72 h
How it was run: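 Non-malignant prostate epithelial PWR-1E (adenovirus 12/SV40-immortalized) was seeded at 5,000 per well. Cells were exposed for 3 days at 37 °C in a CO2 incubator to at least five concentrations, with DMSO as vehicle control. WST-1 reagent was then added for 3 h at 37 °C and absorbance read at 430 nm. IC50 came from linear inhibition, as the mean of triplicate determinations.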

[11] = system: PWR-1E; experiment: Potency index, ratio of curcumin IC50 to test compound IC50 for human PWR-1E cells expressing androgen receptor and PSA; assay type: functional
[12] = Antiproliferative activity against human LNCaP95 cells expressing androgen receptor splice variants assessed as decrease in cell viability after 5 days by trypan blue exclusion assay; assay type: functional, cell-based; conditions: LNCaP-95, 120 h
[13] = system: VCaP; experiment: Antiproliferative activity against human VCaP cells expressing androgen receptor splice variants assessed as decrease in cell viability after 5 days by trypan blue exclusion assay; assay type: functional, cell-based; conditions: 120 h
[14] = system: CWR22R; experiment: Antiproliferative activity against human 22Rv1 cells expressing androgen receptor splice variants assessed as decrease in cell viability after 5 days by trypan blue exclusion assay; assay type: functional, cell-based; conditions: 22Rv1, 120 h
[15] = Plasma concentration in Sprague-Dawley rat at 10 mg/kg administered via oral gavage measured at 1 hr by HPLC-MS/MS analysis; assay type: ADME, organism-based
[16] = Plasma concentration in Sprague-Dawley rat at 10 mg/kg administered via oral gavage measured at 3 hrs by HPLC-MS/MS analysis; assay type: ADME, organism-based
[17] = Plasma concentration in Sprague-Dawley rat at 10 mg/kg administered via oral gavage measured at 6 hrs by HPLC-MS/MS analysis; assay type: ADME, organism-based
[18] = Plasma concentration in Sprague-Dawley rat at 10 mg/kg administered via oral gavage measured after 1 day by HPLC-MS/MS analysis; assay type: ADME, organism-based
[19] = Tmax in Sprague-Dawley rat at 10 mg/kg administered via oral gavage by HPLC-MS/MS analysis; assay type: ADME, organism-based; conditions: in vivo
[20] = Cmax in Sprague-Dawley rat at 10 mg/kg administered via oral gavage by HPLC-MS/MS analysis; assay type: ADME, organism-based; design: dose 10 mg/kg, route oral; conditions: in vivo
[21] = AUC in Sprague-Dawley rat at 10 mg/kg administered via oral gavage by HPLC-MS/MS analysis; assay type: ADME, organism-based; conditions: in vivo
[22] = system: Rattus norvegicus; experiment: Acute toxicity in Sprague-Dawley rat assessed as mortality at 10 mg/kg administered via oral gavage after 48 hrs; assay type: organism-based; conditions: in vivo
How it was run: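 Male Sprague-Dawley rats (250–300 g, n = 4) each received a single 10 mg/kg oral gavage dose. The vehicle was 5% DMSO, 40% polyethylene glycol 400 and 55% saline. Blood was drawn from the lateral tail vein at 1, 3, 6 and 24 h for plasma drug levels. Toxicity was scored as observed deaths after dosing.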

[23] = system: PC-3; experiment: Cell cycle arrest in human PC3 cells assessed as accumulation at G0/G1 phase at 4 uM after 16 hrs by propidium iodide staining-based flow cytometric method (reference value: 51 to 52%); assay type: functional
[24] = system: PC-3; experiment: Cell cycle arrest in human PC3 cells assessed as accumulation at G0/G1 phase at 4 uM after 24 hrs by propidium iodide staining-based flow cytometric method (reference value: 59 to 62%); assay type: functional
[25] = system: PC-3; experiment: Cell cycle arrest in human PC3 cells assessed as accumulation at G2 phase at 4 uM after 24 hrs by propidium iodide staining-based flow cytometric method (reference value: 24%); assay type: functional
[26] = system: PC-3; experiment: Induction of apoptosis in human PC3 cells assessed as viable cells at 2 uM after 16 hrs by F2N12S/CYTOX AADvanced double staining-based flow cytometric method (reference value: 95%); assay type: functional; conditions: PC-3, 16 h, read-out: Activity
[27] = system: PC-3; experiment: Induction of apoptosis in human PC3 cells assessed as early apoptotic cells at 2 uM after 16 hrs by F2N12S/CYTOX AADvanced double staining-based flow cytometric method (reference value: 2%); assay type: functional
[28] = system: PC-3; experiment: Induction of apoptosis in human PC3 cells assessed as late apoptotic/necrotic cells at 2 uM after 16 hrs by F2N12S/CYTOX AADvanced double staining-based flow cytometric method (reference value: 3%); assay type: functional
[29] = system: PC-3; experiment: Induction of apoptosis in human PC3 cells assessed as viable cells at 4 uM after 16 hrs by F2N12S/CYTOX AADvanced double staining-based flow cytometric method (reference value: 95%); assay type: functional; conditions: PC-3, 16 h, read-out: Activity
[30] = system: PC-3; experiment: Induction of apoptosis in human PC3 cells assessed as late apoptotic/necrotic cells at 4 uM after 16 hrs by F2N12S/CYTOX AADvanced double staining-based flow cytometric method (reference value: 3%); assay type: functional
[31] = system: PC-3; experiment: Induction of apoptosis in human PC3 cells assessed as viable cells at 6 uM after 16 hrs by F2N12S/CYTOX AADvanced double staining-based flow cytometric method (reference value: 95%); assay type: functional; conditions: PC-3, 16 h, read-out: Activity
[32] = system: PC-3; experiment: Induction of apoptosis in human PC3 cells assessed as early apoptotic cells at 6 uM after 16 hrs by F2N12S/CYTOX AADvanced double staining-based flow cytometric method (reference value: 2%); assay type: functional
[33] = system: PC-3; experiment: Induction of apoptosis in human PC3 cells assessed as late apoptotic/necrotic cells at 6 uM after 16 hrs by F2N12S/CYTOX AADvanced double staining-based flow cytometric method (reference value: 3%); assay type: functional
[34] = system: PC-3; experiment: Induction of apoptosis in human PC3 cells assessed as viable cells at 8 uM after 16 hrs by F2N12S/CYTOX AADvanced double staining-based flow cytometric method (reference value: 95%); assay type: functional; conditions: PC-3, 16 h, read-out: Activity
[35] = system: PC-3; experiment: Induction of apoptosis in human PC3 cells assessed as early apoptotic cells at 8 uM after 16 hrs by F2N12S/CYTOX AADvanced double staining-based flow cytometric method (reference value: 2%); assay type: functional
[36] = system: PC-3; experiment: Induction of apoptosis in human PC3 cells assessed as late apoptotic/necrotic cells at 8 uM after 16 hrs by F2N12S/CYTOX AADvanced double staining-based flow cytometric method (reference value: 3%); assay type: functional
[37] = system: PC-3; experiment: Induction of apoptosis in human PC3 cells assessed as viable cells at 10 uM after 16 hrs by F2N12S/CYTOX AADvanced double staining-based flow cytometric method (reference value: 95%); assay type: functional; conditions: PC-3, 16 h, read-out: Activity
[38] = system: PC-3; experiment: Induction of apoptosis in human PC3 cells assessed as early apoptotic cells at 10 uM after 16 hrs by F2N12S/CYTOX AADvanced double staining-based flow cytometric method (reference value: 2%); assay type: functional
[39] = system: PC-3; experiment: Induction of apoptosis in human PC3 cells assessed as late apoptotic/necrotic cells at 10 uM after 16 hrs by F2N12S/CYTOX AADvanced double staining-based flow cytometric method (reference value: 3%); assay type: functional
[40] = system: PC-3; experiment: Induction of apoptosis in human PC3 cells assessed as viable cells at 15 uM after 16 hrs by F2N12S/CYTOX AADvanced double staining-based flow cytometric method (reference value: 95%); assay type: functional; conditions: PC-3, 16 h, read-out: Activity
[41] = system: PC-3; experiment: Induction of apoptosis in human PC3 cells assessed as early apoptotic cells at 15 uM after 16 hrs by F2N12S/CYTOX AADvanced double staining-based flow cytometric method (reference value: 2%); assay type: functional
[42] = system: PC-3; experiment: Induction of apoptosis in human PC3 cells assessed as late apoptotic/necrotic cells at 15 uM after 16 hrs by F2N12S/CYTOX AADvanced double staining-based flow cytometric method (reference value: 3%); assay type: functional

CCC(C)n1ccnc1/C(O)=C/C(=O)/C=C/c1sc(C)nc1C(F)(F)F (stereo not drawn)
Drug metabolism [1]: Metabolite_Detected | Retention_time [2]: 3.7 min

CCn1c(/C=C/C(=O)/C=C(\O)c2sc(C)nc2C(F)(F)F)nc2ccccc21
Drug metabolism [3]: Metabolite_Detected | Retention_time [2]: 4.66 min

CCC(C)n1ccnc1/C=C/C(=O)/C=C(\O)c1sc(C)nc1C(F)(F)F (stereo not drawn)
Drug metabolism [1]: Metabolite_Detected | Retention_time [2]: 3.97 min

CCn1c(/C(O)=C/C(=O)/C=C/c2sc(C)nc2C(F)(F)F)nc2ccccc21
Drug metabolism [3]: Metabolite_Detected | Retention_time [2]: 4.54 min

Cn1cc(Br)c(/C=C/C(=O)/C=C/c2ccccn2)n1
IC50 [4]: 310 nM | IC50 [5]: 500 nM | IC50 [6]: 220 nM | Ratio IC50 [7]: 82 | Ratio IC50 [8]: 53 | Ratio IC50 [9]: 62 | IC50 [10]: 100 nM | Ratio IC50 [11]: 89

CCC(C)n1ccnc1/C=C/C(=O)/C=C/c1cccc(C)n1 (stereo not drawn)
IC50 [4]: 260 nM | IC50 [5]: 290 nM | IC50 [6]: 260 nM | Ratio IC50 [7]: 98 | Ratio IC50 [8]: 90 | Ratio IC50 [9]: 52 | IC50 [10]: 130 nM | Ratio IC50 [11]: 68

CCC(C)n1ccnc1/C=C/C(=O)/C=C/c1nccs1 (stereo not drawn)
IC50 [4]: 390 nM | IC50 [5]: 420 nM | IC50 [6]: 170 nM | Ratio IC50 [7]: 64 | Ratio IC50 [8]: 62 | Ratio IC50 [9]: 80 | IC50 [10]: 140 nM | Ratio IC50 [11]: 63

CCCn1ccnc1/C=C/C(=O)/C=C/c1nc2ccccc2n1CCC
IC50 [4]: 100 nM | IC50 [5]: 220 nM | IC50 [6]: 220 nM | Ratio IC50 [7]: 254 | Ratio IC50 [8]: 119 | Ratio IC50 [9]: 62 | IC50 [10]: 20 nM | Ratio IC50 [11]: 443 | IC50 [12]: 350 nM | IC50 [13]: 1120 nM | IC50 [14]: 220 nM | concentration at 1 h [15]: 114 ng/mL | concentration at 3 h [16]: 196 ng/mL | concentration at 6 h [17]: 281 ng/mL | concentration at 24 h [18]: 86 ng/mL | Tmax [19]: 6 h | Cmax [20]: 281 ng/mL | AUC [21]: 4390 ng·h/mL | Activity [22]: Toxic | Activity [23]: 78% | Activity [24]: 76% | Activity [25]: 14% | viability at 2 µM [26]: 93% | Activity [27]: 3% | Activity [28]: 4% | viability at 4 µM [29]: 55% | Activity [30]: 23% | viability at 6 µM [31]: 22% | Activity [32]: 43% | Activity [33]: 35% | viability at 8 µM [34]: 13% | Activity [35]: 45% | Activity [36]: 42% | viability at 10 µM [37]: 8% | Activity [38]: 49% | Activity [39]: 43% | viability at 15 µM [40]: 1% | Activity [41]: 52% | Activity [42]: 47%

CCC(C)n1cc(O)nc1/C=C/C(=O)/C=C/c1sc(C)nc1C(F)(F)F (stereo not drawn)
Drug metabolism [1]: Metabolite_Detected | Retention_time [2]: 3.32 min
